Converted amounts (≈) assume the structure as drawn.

This passage reports MIC, IC50 and Activity results from ChEMBL document CHEMBL1777703, “Synthesis and Biological Evaluation of Muraymycin Analogues Active against Anti-Drug-Resistant Bacteria” (ACS Med Chem Lett, 2010).

In data set [1] the test system is Enterococcus faecium. Nature of the data set: Antibacterial activity against vancomycin-resistant Enterococcus faecium SR7917 after 20 hrs by broth microdilution method. It counts as functional. Conditions: SR7917, 20 h. The gist of the method: (§1)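 MIC by broth microdilution following NCCLS guidance in cation-adjusted Mueller-Hinton broth. Compounds tested as serial 2-fold dilutions, tested up to 64 μg/mL. Each well inoculated with 5 × 10^4 CFU of the strain in 0.1 mL. Incubation at 35 °C for 20 h, after which the MIC was scored.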

For data set [2], the system named is Enterococcus faecium. In words: Antibacterial activity against Enterococcus faecium ATCC 19434 after 20 hrs by broth microdilution method. The class given is functional. The conditions noted are these: ATCC 19434, 20 h. The gist of the method: as §1
(Dilution methods test growth across graded concentrations, often in twofold steps.)

The target of data set [3] is T1, Phospho-N-acetylmuramoyl-pentapeptide-transferase (Bacillus subtilis (strain 168), UniProt Q03521).
T1 sequence (Q03521 whole entry): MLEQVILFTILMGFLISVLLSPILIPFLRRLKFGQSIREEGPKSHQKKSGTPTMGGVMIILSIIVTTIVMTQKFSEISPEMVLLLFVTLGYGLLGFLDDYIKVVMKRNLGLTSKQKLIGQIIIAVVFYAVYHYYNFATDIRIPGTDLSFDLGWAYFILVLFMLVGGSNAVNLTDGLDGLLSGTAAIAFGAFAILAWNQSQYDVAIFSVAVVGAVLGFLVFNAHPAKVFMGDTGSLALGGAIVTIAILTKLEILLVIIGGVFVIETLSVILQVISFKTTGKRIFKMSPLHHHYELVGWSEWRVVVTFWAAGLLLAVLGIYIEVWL
Nature of the data set: Inhibition of purified Bacillus subtilis MraY assessed as incorporation of MurNAc-[14C]pentapeptide into lipid 1 after 30 mins. The gist of the method: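 Purified B. subtilis MraY. Final mix: 100 mM Tris-HCl pH 7.5, 40 mM MgCl2, 1.1 mM C55-P, 250 mM NaCl, 0.25 mM UDP-MurNAc-[14C]pentapeptide (337 Bq), 8.4 mM N-lauroyl sarcosine. Incubated 30 min at 37 °C. Substrate and lipid I separated by silica TLC and quantified by radioactivity scanning. IC50 calculated relative to an inhibitor-free control.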

The test system of data set [4] is Staphylococcus aureus. Nature of the data set: Antibacterial activity against methicillin-susceptible Staphylococcus aureus ATCC 29213 after 20 hrs by broth microdilution method. It counts as functional. Conditions: ATCC 29213, 20 h. The gist of the method:
as §1

The subject of data set [5] is Staphylococcus aureus. Nature of the data set: Antibacterial activity against methicillin-resistant Staphylococcus aureus SR3637 after 20 hrs by broth microdilution method. It counts as functional. Conditions: SR3637, 20 h. The gist of the method: as §1
In data set [6] the test system is Enterococcus faecalis. In words: Antibacterial activity against vancomycin-resistant Enterococcus faecalis SR7914 after 20 hrs by broth microdilution method. It counts as functional. Conditions: SR7914, 20 h. The method in brief:
as §1

Data set [7] concerns Enterococcus faecalis. In words: Antibacterial activity against Enterococcus faecalis ATCC 29212 after 20 hrs by broth microdilution method. It counts as functional. Conditions: ATCC 29212, 20 h. The method in brief: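 MIC by NCCLS broth microdilution in cation-adjusted Mueller-Hinton broth with serial 2-fold compound dilutions. Inoculum 5 × 10^4 CFU per strain in 0.1 mL. Incubated 35 °C for 20 h before scoring.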

For data set [8], the system named is HepG2. In words: Cytotoxicity against human HepG2 cells after 48 hrs by WST-8 assay. It counts as cell-based. The conditions noted are these: hepg2, 48 h. On the technique in general: Formazan colour is commonly taken as a measure of viable cells.

Usually MIC stands for the least concentration at which growth counts as inhibited. Low values mean inhibition by little substance, high ones a need for much substance. A word on the IC50: it is the concentration that gives 50% inhibition. For `CCCCCCCCCCCCN[C@H](C(=O)O)[C@H](O[C@@H]1O[C@H](CN)[C@@H](O)[C@H]1O)[C@H]1O[C@@H](n2ccc(=O)[nH]c2=O)[C@H](O)[C@@H]1O`, the minimal inhibitory concentration (MIC) in data set [1] was 64 µg/mL (≈ 104 µM); in data set [2], 64 µg/mL (≈ 104 µM); in data set [4], above 64 µg/mL; in data set [5], above 64 µg/mL; in data set [6], 64 µg/mL (≈ 104 µM); in data set [7], 32 µg/mL (≈ 51.9 µM). Also, the IC50 in data set [3] is 5000 nM.
Turning to `CC(C)[C@H](NC(=O)N[C@H](C(=O)N[C@@H](CCCCCCCc1ccc(-c2ccccc2)cc1)C(=O)NCCCN[C@H](C(=O)O)[C@H](O[C@@H]1O[C@H](CN)[C@@H](O)[C@H]1O)C1O[C@@H](n2ccc(=O)[nH]c2=O)[C@H](O)[C@@H]1O)[C@@H]1CCNC(=N)N1)C(=O)O` (single isomer, unassigned), the minimal inhibitory concentration (MIC) was found to be 8 µg/mL (≈ 7.21 µM) in data set [1]; 4 µg/mL (≈ 3.6 µM) in data set [2]; 4 µg/mL (≈ 3.6 µM) in data set [4]; 4 µg/mL (≈ 3.6 µM) in data set [5]; 16 µg/mL (≈ 14.4 µM) in data set [6]; 4 µg/mL (≈ 3.6 µM) in data set [7]. The Activity result in data set [8] is on record as “Non-toxic”.
Regarding `CCCCOc1ccc(-c2ccc(CC[C@@H](NC(=O)[C@@H](NC(=O)N[C@H](C(=O)O)C(C)C)[C@@H]3CCNC(=N)N3)C(=O)NCCCN[C@H](C(=O)O)[C@H](O[C@@H]3O[C@H](CN)[C@@H](O)[C@H]3O)C3O[C@@H](n4ccc(=O)[nH]c4=O)[C@H](O)[C@@H]3O)cc2)cc1` (single isomer, unassigned), the MIC was found to be 8 µg/mL (≈ 7.19 µM) in data set [1]; 4 µg/mL (≈ 3.6 µM) in data set [2]; 64 µg/mL (≈ 57.5 µM) in data set [4]; 64 µg/mL (≈ 57.5 µM) in data set [5]; 64 µg/mL (≈ 57.5 µM) in data set [6]; 32 µg/mL (≈ 28.8 µM) in data set [7]. Besides, the Activity result in data set [8] was “Non-toxic”.
Consider `CCCCCCOc1ccc(-c2ccc([C@H](NC(=O)[C@@H](NC(=O)N[C@H](C(=O)O)C(C)C)[C@@H]3CCNC(=N)N3)C(=O)NCCCN[C@H](C(=O)O)[C@H](O[C@@H]3O[C@H](CN)[C@@H](O)[C@H]3O)C3O[C@@H](n4ccc(=O)[nH]c4=O)[C@H](O)[C@@H]3O)cc2)cc1` (single isomer, unassigned), for which the MIC in data set [1] came to 4 µg/mL (≈ 3.6 µM); in data set [2], 4 µg/mL (≈ 3.6 µM); in data set [4], 4 µg/mL (≈ 3.6 µM); in data set [5] it was 8 µg/mL (≈ 7.19 µM); in data set [6], 8 µg/mL (≈ 7.19 µM); in data set [7], 8 µg/mL (≈ 7.19 µM). Moreover, the Activity entry in data set [8] is “Non-toxic”.
`CCCCCCOc1ccc(-c2ccc([C@@H](NC(=O)[C@@H](NC(=O)N[C@H](C(=O)O)C(C)C)[C@@H]3CCNC(=N)N3)C(=O)NCCCN[C@H](C(=O)O)[C@H](O[C@@H]3O[C@H](CN)[C@@H](O)[C@H]3O)C3O[C@@H](n4ccc(=O)[nH]c4=O)[C@H](O)[C@@H]3O)cc2)cc1` (single isomer, unassigned): the MIC came to 8 µg/mL (≈ 7.19 µM) in data set [1]; 4 µg/mL (≈ 3.6 µM) in data set [2]; 16 µg/mL (≈ 14.4 µM) in data set [4]; 16 µg/mL (≈ 14.4 µM) in data set [5]; 16 µg/mL (≈ 14.4 µM) in data set [6]; 16 µg/mL (≈ 14.4 µM) in data set [7]. In addition, the Activity entry in data set [8] is reported as “Non-toxic”.
Take `CC(C)C[C@@H](NC(=O)[C@@H](NC(=O)N[C@H](C(=O)O)C(C)C)[C@@H]1CCN=C(N)N1)C(=O)NCCCN[C@H](C(=O)O)[C@H](O[C@@H]1O[C@H](CN)[C@@H](O)[C@H]1O)C1O[C@@H](n2ccc(=O)[nH]c2=O)[C@H](O)[C@@H]1O` (single isomer, unassigned): the MIC in data set [1], in data set [2], in data set [4], in data set [5], in data set [6] and in data set [7] was above 64 µg/mL each time. Also, the half-inhibitory concentration (IC50) in data set [3] is 90 nM.
On to `CCCCCCCCCCCCCCC[C@H](NC(=O)[C@@H](NC(=O)N[C@H](C(=O)O)C(C)C)[C@@H]1CCN=C(N)N1)C(=O)NCCCN[C@H](C(=O)O)[C@H](O[C@@H]1O[C@H](CN)[C@@H](O)[C@H]1O)C1O[C@@H](n2ccc(=O)[nH]c2=O)[C@H](O)[C@@H]1O` (single isomer, unassigned), for which the MIC in data set [1] was 2 µg/mL (≈ 1.87 µM); in data set [2], 4 µg/mL (≈ 3.74 µM); in data set [4], 2 µg/mL (≈ 1.87 µM); in data set [5] it was 4 µg/mL (≈ 3.74 µM); in data set [6], 4 µg/mL (≈ 3.74 µM); in data set [7], 4 µg/mL (≈ 3.74 µM). Also, in data set [3], the IC50 turned out to be 330 nM. Besides, in data set [8], the Activity result was “Non-toxic”.
Consider `CCCCCCCCCCCCCCC[C@@H](NC(=O)[C@@H](NC(=O)N[C@H](C(=O)O)C(C)C)[C@@H]1CCN=C(N)N1)C(=O)NCCCN[C@H](C(=O)O)[C@H](O[C@@H]1O[C@H](CN)[C@@H](O)[C@H]1O)C1O[C@@H](n2ccc(=O)[nH]c2=O)[C@H](O)[C@@H]1O` (single isomer, unassigned), for which the MIC in data set [1] amounted to 0.25 µg/mL (≈ 0.234 µM); in data set [2], 0.5 µg/mL (≈ 0.467 µM); in data set [4] it was 2 µg/mL (≈ 1.87 µM); in data set [5], 4 µg/mL (≈ 3.74 µM); in data set [6], 4 µg/mL (≈ 3.74 µM); in data set [7], 2 µg/mL (≈ 1.87 µM). In addition, the IC50 in data set [3] turned out to be 740 nM. Also, the Activity result in data set [8] is on record as “Non-toxic”.
As to `CC(C)[C@H](NC(=O)N[C@H](C(=O)N[C@H](CCCCCCCc1ccc(-c2ccccc2)cc1)C(=O)NCCCN[C@H](C(=O)O)[C@H](O[C@@H]1O[C@H](CN)[C@@H](O)[C@H]1O)C1O[C@@H](n2ccc(=O)[nH]c2=O)[C@H](O)[C@@H]1O)[C@@H]1CCNC(=N)N1)C(=O)O` (single isomer, unassigned), the minimal inhibitory concentration (MIC) in data set [1] worked out at 4 µg/mL (≈ 3.6 µM); in data set [2], 4 µg/mL (≈ 3.6 µM); in data set [4] it was 8 µg/mL (≈ 7.21 µM); in data set [5] it was 16 µg/mL (≈ 14.4 µM); in data set [6] it was 16 µg/mL (≈ 14.4 µM); in data set [7] it was 8 µg/mL (≈ 7.21 µM). In data set [8], the Activity result is given as “Non-toxic”.
In the case of `CCCCOc1ccc(-c2ccc(CC[C@H](NC(=O)[C@@H](NC(=O)N[C@H](C(=O)O)C(C)C)[C@@H]3CCNC(=N)N3)C(=O)NCCCN[C@H](C(=O)O)[C@H](O[C@@H]3O[C@H](CN)[C@@H](O)[C@H]3O)C3O[C@@H](n4ccc(=O)[nH]c4=O)[C@H](O)[C@@H]3O)cc2)cc1` (single isomer, unassigned), the MIC in data set [1] was 32 µg/mL (≈ 28.8 µM); in data set [2] it was 16 µg/mL (≈ 14.4 µM); in data set [4], 16 µg/mL (≈ 14.4 µM); in data set [5] it was 32 µg/mL (≈ 28.8 µM); in data set [6], 64 µg/mL (≈ 57.5 µM); in data set [7] it was 16 µg/mL (≈ 14.4 µM). The Activity entry in data set [8] is listed as “Non-toxic”.
Regarding `CC(C)C[C@H](NC(=O)[C@@H](NC(=O)N[C@H](C(=O)O)C(C)C)[C@@H]1CCNC(=N)N1)C(=O)NCCCN[C@H](C(=O)O)[C@H](O[C@@H]1O[C@H](CN)[C@@H](O)[C@H]1O)[C@H]1O[C@@H](n2ccc(=O)[nH]c2=O)[C@H](O)[C@@H]1O` [MURAMYCIN D2], the MIC in data set [1], in data set [2], in data set [4], in data set [5], in data set [6] and in data set [7] was above 64 µg/mL throughout. For the same compound, the half-inhibitory concentration (IC50) in data set [3] stood at 10 nM.
As for `CN[C@H](CC(C)C)C(=O)N[C@H]1C(=O)N[C@@H](CC(N)=O)C(=O)N[C@H]2C(=O)N[C@H]3C(=O)N[C@H](C(=O)N[C@H](C(=O)O)c4cc(O)cc(O)c4-c4cc3ccc4O)[C@H](O)c3ccc(c(Cl)c3)Oc3cc2cc(c3O[C@@H]2O[C@H](CO)[C@@H](O)[C@H](O)[C@H]2O[C@H]2C[C@](C)(N)[C@H](O)[C@H](C)O2)Oc2ccc(cc2Cl)[C@H]1O` [VANCOMYCIN], the values for the MIC in data set [1], in data set [6] and in data set [7] were above 64 µg/mL, above 64 µg/mL and 1 µg/mL (≈ 0.69 µM), respectively.
